PubChem BioAssay AID1027 (Sanford-Burnham Center for Chemical Genomics, 2008)
In all, about 200,000 compounds went through this assay and fewer than 10 were called active.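 The calls were made as follows: active = luciferase activation factor, scaled between plate controls, of at least 2 with compound at 10 µM; inactive = the rest.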 A selection follows.

Biological target: Luciferin 4-monooxygenase (Photinus pyralis) (UniProt P08659)
Assay: FLuc activators, initial screening, artefact control for FLuc-dependent activation tests, biochemical, ATPlite luminescence (AID 1027)
Conditions: ATPlite luciferase biochemical, 10 min, at 10 µM, active compounds read high, 0 = ATP-free wells, 1 = DMSO control
In short: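 assay system = Luciferase/luciferin detection reagent, cell-free biochemical luciferase assay | also added = ATP substrate | times = 10 min post-reagent at room temperature | measured by = luminescence from luciferase reaction | measure = luciferase activation, seen as luminescence increase over controls | benchmarks = low control with PBS replacing ATP, high control enzyme plus ATP without compound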

Luciferin 4-monooxygenase (Photinus pyralis), sequence (P08659 whole entry, looked up): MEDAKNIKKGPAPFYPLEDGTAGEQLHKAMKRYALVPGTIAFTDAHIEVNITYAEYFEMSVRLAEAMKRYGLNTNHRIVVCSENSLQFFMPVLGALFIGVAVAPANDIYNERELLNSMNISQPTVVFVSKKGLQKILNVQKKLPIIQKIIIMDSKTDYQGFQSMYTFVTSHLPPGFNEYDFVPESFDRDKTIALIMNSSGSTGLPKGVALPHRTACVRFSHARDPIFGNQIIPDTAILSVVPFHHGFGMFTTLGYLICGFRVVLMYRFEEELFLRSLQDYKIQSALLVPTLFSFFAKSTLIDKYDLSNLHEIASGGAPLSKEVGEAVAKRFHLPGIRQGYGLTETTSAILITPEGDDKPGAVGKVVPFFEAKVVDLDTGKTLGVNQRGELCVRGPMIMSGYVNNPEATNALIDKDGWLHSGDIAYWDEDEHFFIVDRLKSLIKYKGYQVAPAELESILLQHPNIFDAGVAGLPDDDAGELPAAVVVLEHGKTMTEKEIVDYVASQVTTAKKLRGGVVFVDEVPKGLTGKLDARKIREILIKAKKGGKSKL

Activation factor, inactive:
COc1cc(OC)nc(N/N=C(\c2ccccc2)c2ccncc2)n1 1
CCn1ccnc1CN(C)Cc1nc(-c2ccc3c(c2)OCO3)no1 1
CCOC(=O)Cc1csc(SCC(=O)NC(C)C23CC4CC(CC(C4)C2)C3)n1 (stereo unspecified) 1
COc1ccc(C(=O)NC(=S)Nc2ccccc2N2CCN(S(C)(=O)=O)CC2)cc1OC 1.1
N#C/C(=C(/O)COC(=O)COc1ccc(Cl)cc1)c1nc2ccccc2[nH]1 1
O=C(Nc1ccc([N+](=O)[O-])cc1)C1CC12CCC2 (stereo unspecified) 1
COC(=O)c1c(C)oc2ccc(N(C(=O)Oc3ccccc3)S(=O)(=O)c3ccccc3)cc12 1.1
Cc1ccc(Cl)cc1NC(=S)N(CCN(C)C)Cc1cccs1 1.1
Cc1cc(/C=N/NC(N)=O)c(C)n1C1CCCCC1 1
COC(=O)C(C)N=Cc1ccccc1 (stereo unspecified) 1.1
CN(c1ccccc1)S(=O)(=O)c1ccc(Cl)c(C(=O)NCCc2c[nH]c3ccccc23)c1 1
COc1cccc(OC)c1C(=O)NC(=S)NCc1ccco1 1
CCn1c(/C=C/Nc2ccccc2)[n+](CC)c2ccc(C(=O)OCC(F)(F)F)cc21 1
CCOc1ccc(NC(=S)N2CCC(N(C)CC3CCCO3)CC2)cc1 (stereo unspecified) 1
Cc1nc(CN2CCN(C(=O)CCc3nnc(Cc4c[nH]c5ccccc45)o3)CC2)cs1 1
O=C(NCc1ccc(F)cc1)C(c1ccccc1)N(C(=O)c1csnn1)C1CC1 (stereo unspecified) 1.1
Cc1ccc(CC2S/C(=C(/C#N)C(=O)N3CCOCC3)N(c3ccccc3)C2=O)cc1 (stereo unspecified) 1.1
C/C=N/NC(=O)CCCC(=O)N/N=C/C 1
C/C(=N/NS(=O)(=O)c1ccccc1)c1ccc(NC(=O)C(F)(F)F)cc1 1
Cc1cc(OC(=O)c2ccccc2Cl)ccc1N1C(=O)CCC1=O 0.3
Cc1ccc(S(=O)(=O)N2CCN(CC(=O)N/N=C/c3ccc(Br)s3)CC2)cc1 1.1
O=C(c1ccc(S(=O)(=O)c2ccccc2)cc1)N1CCCCCC1 1
O=C1N/C(=C/c2cccs2)C(=O)N1Cc1ccc(F)cc1 1
CC1=CC=CN2C1=NC(=O)CC2(C)C(=O)N(CC(=O)NC1CCCC1)c1ccccc1C (stereo unspecified) 1.1
Cc1cc(C)n(CCNC(=O)CC2C(=O)NCCN2Cc2ccc(C)o2)n1 (stereo unspecified) 1
O=C(NNC(=S)NCCCN1CCOCC1)c1ccncc1 1.1
COc1cc(/C=C/C(=O)N2c3ccccc3Sc3ccc(C(F)(F)F)cc32)cc(OC)c1OC 1
CC(=O)Nc1ccc(NC(=S)NC(=O)c2ccc([N+](=O)[O-])c(C)c2)cc1 0.9
O=C(COC(=O)C1CCN(S(=O)(=O)c2ccc3c(c2)OCCO3)CC1)Nc1ccccc1OC(F)F 1
CCc1ccc(OCC(=O)OCC(=O)c2c(N)n(C)c(=O)n(C)c2=O)cc1 1.1
O=C(c1ccc(-c2ccccc2)cc1)C1CCCN(C(=O)c2cncs2)C1 (stereo unspecified) 1.1
O=C(CSC1CC(=O)N(CCc2ccccc2)C1=O)Nc1ccc(Cl)cc1 (stereo unspecified) 1
CC(=O)Nc1ccc(Nc2nc3c(S(=O)(=O)c4ccc(C)c(C)c4)nnn3c3ccccc23)cc1 1
COc1cccc(CNC(=O)Cc2csc(Nc3nc(=S)[nH]c4ccccc34)n2)c1 1.1
CCn1c(-c2ccncc2)n[nH]c1=S 1
O=C(COC(=O)c1cccc(Br)c1)Nc1cccc2c1C(=O)c1ccccc1C2=O 1
O=c1[nH]n2c(-c3ccccc3)nc(O)c2c2ccccc12 1
N/C(Cc1ccc([N+](=O)[O-])cc1)=N\OC(=O)C1CCCCC1 1
Cc1c(-c2cccc(Cl)c2)nc2ccccc2c1C(=O)OCC(=O)N(C)C1CCS(=O)(=O)C1 (stereo unspecified) 1
COCCCNCCOCCOc1ccc(Cl)cc1Br 1
CC(=O)Nc1ccc(SCC(=O)Nc2ccccc2Oc2ccccc2)cc1 1
Cc1cc(Oc2ccc(Cl)cc2)nc(SCC(=O)c2ccccc2)n1 1
C/C(=N\Nc1ccc([N+](=O)[O-])cc1)c1ccc(-n2nncc2C(C)(C)C)cc1 1
Cc1cccc(C)c1NC(=O)CNC(=O)Cc1ccc(Br)cc1 1.1
Cc1ccc(C(=O)C(=S)N2CCOCC2)cc1 1.1
Cc1ccc(N(CCC(=O)O)S(=O)(=O)c2cccc(C(F)(F)F)c2)cc1 1
Cc1ccc(NN=Nc2nc3c([nH]2)c(=O)n(C)c(=O)n3C)cc1 1
O=C(N/N=C/c1ccc(Cl)cc1)c1nc2ccc([N+](=O)[O-])cc2c(=O)[nH]1 1
CC(=O)Nc1ccc(NC(=O)CSc2nnc(COc3ccccc3C)n2CC2CCCO2)cc1 (stereo unspecified) 1
Fc1cc(Br)ccc1NC(=S)Nc1cccnc1 1.1
O=c1cc(CN2CCN(S(=O)(=O)/C=C/c3ccccc3)CC2)c2ccc(O)cc2o1 1
CC1(C)CN(c2ccc(-c3ccnc4ncnn34)cc2)C1=O 1
CN(C)CCOc1ccc(Cl)cc1C(C)(C)C 1.1
CCNC(=S)N1CCN(c2ncccn2)CC1 1
CCc1nnc(NS(=O)(=O)c2ccc(NC(=S)NC(=O)/C=C/c3cccs3)cc2)s1 1
COC(=O)C[n+]1cccc2ccccc21 1
Cc1cccc(N2CCN(C(=O)c3cccc(S(=O)(=O)N4CCc5ccccc5C4)c3)CC2C)c1 (stereo unspecified) 1.1
CC(=O)NC(Cc1ccc(F)c(F)c1)C(=O)NC1CCN(C(=O)c2ccc(C)cc2)CC1 (stereo unspecified) 1.1
CCCCN(CC)C(=O)c1ccccc1Oc1ccccc1 1
Cc1ccccc1C1CC(c2cccs2)=NN1S(C)(=O)=O (stereo unspecified) 1.1
CCn1nc(C)cc1C(=O)N1CCCC(C(=O)c2cccc(OC)c2)C1 (stereo unspecified) 0.9
C=C(C)c1cccc(C(C)(C)NC(=O)NCCN(CC)CC)c1 1
Clc1ccc(-c2csc(-c3ccncc3)n2)cc1 0.9
COCCNC(=S)Nc1cc(S(=O)(=O)N2CCOCC2)ccc1N1CCCCC1 1
CC(C)OCCCNC(=O)c1ccc(C2SCC(=O)N2Cc2ccco2)cc1 (stereo unspecified) 1
COc1cccc(-n2c(=S)[nH]c3c(oc4ccccc43)c2=O)c1 1
CCc1cc(CNC(=O)CC2C(=O)NCCN2CC2CCCCC2)on1 (stereo unspecified) 1.1
CCCCOC(=O)c1ccc(NC(c2ccc(C)cc2)P(=O)(OC)OC)cc1 (stereo unspecified) 1
CC1=C(C(=O)Nc2cc(C)ccn2)C(c2cnn(C)c2)C2=C(CC(c3ccccc3)CC2=O)N1 (stereo unspecified) 1.1
COc1cc(NC(=O)CSc2nnc3ccc(-c4ccncc4)nn23)cc(OC)c1 1
COc1ccc(CN2CCNC(=O)C2CC(=O)N(C)Cc2ccccn2)cc1OC (stereo unspecified) 1
Cc1cc(C(=O)N/N=C\C(Br)=C\c2ccccc2)c(C)o1 0.8
O=C(Cn1nnc2ccccc2c1=O)NCc1ccc(Cl)cc1 1
O=C1CCCN1CCCNC(=S)Nc1ccc(F)c(Cl)c1 1
Cc1c(CN2CCCC(C(=O)c3cccc(Cl)c3)C2)c(=O)n(-c2ccccc2)n1C (stereo unspecified) 1
Cc1ccc(-c2csc(NC(=O)Cn3[nH]c(=O)c4ccccc4c3=O)n2)cc1 1
CC[n+]1c(C)n(-c2ccccc2)c2ccc(NC(C)=O)cc21 1
O=S(=O)(c1ccccc1)c1nc(-c2ccccc2F)oc1NCc1cccnc1 1.1
C/C(=N\NC(=S)NCc1ccccc1)c1ccc(Cl)cc1 1
CCCc1cc(-c2nc(-c3ccc(C)cc3)cs2)ccn1 1
CSCC[C@H](NC(=O)OC(C)(C)C)C(=O)N/N=C/c1cc2ccc(C)cc2nc1Cl 1.1
CCOC(=O)c1[nH]c2c(c1-c1ccccc1)C(=O)CC(c1ccc(Cl)cc1)C2 (stereo unspecified) 1
Cc1ccc(-n2ncc3c(=O)n(-c4ccc(C)c(C)c4)c(-c4ccco4)nc32)cc1 1
COc1cc(NC(=O)COC(=O)CSc2ccc3ccccc3c2)c(C)cc1[N+](=O)[O-] 1.1
CNC(=O)c1[nH]cnc1C(=O)N[C@@H](CC(C)C)C(=O)OCc1ccccc1 1.1
CCN(CCCNC(=O)CCn1c(=O)[nH]c2ccsc2c1=O)c1ccccc1 1
CCc1ccc(C2C(C#N)=C(N)N(N(C)C)C3=C2C(=O)CCC3)s1 (stereo unspecified) 1
O=C(CCCNS(=O)(=O)c1cccc2nsnc12)NCCN1CCN(c2ccccc2F)CC1 1.1
Cc1ccc(NC(=O)CSc2nc(CSc3ccc(C)cc3)cc(=O)[nH]2)cc1 0.9
Cc1cccc(N2CCN(C(=O)c3cnn4c(C(F)F)cc(-c5ccccc5)nc34)CC2)c1C 1
Cc1ccc(NC(=O)CN2CCCCC2)c2c1CC(C)(C)O2 1
CC[C@H](C)[C@@H](C(=O)N1CCNCC1)n1cc([C@@H](N)Cc2ccc(O)cc2)nn1 1.1
CCN(CC)CCNc1nc(-c2ccc(OC(F)F)cc2)c(C)s1 1
CNC(=O)/C(C#N)=C/c1c(F)cccc1Cl 1
Clc1ccc(-c2cc(C3CCNCC3)[nH]n2)c(Cl)c1 1
COc1ccc(C2=NN(c3nc4ccccc4s3)C(=O)C2)cc1 0.4
